proKLK7 act – proKLK7 zymogen activators, primary screen, biochemical, fluorescence intensity; actives 0.9% (n = 370,000); activation, % at 7 µM; Kallikrein-7 (Homo sapiens), P49862; purified proKLK7, EDANS-DABCYL substrate fluorescence; 100% is mature enzyme control, 0% vehicle;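 active = activation above the mean of all tested compounds plus 3 SD, computed per campaign excluding outliers beyond control limits, cut at about 13% in these data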
PLC-gamma1 inh – PLC-gamma1 enzyme inhibitors, primary screen, biochemical, fluorescence, purified enzyme; fluorogenic substrate; AID 720700, 2013; actives 0.84% (n = 370,000); 1-phosphatidylinositol 4,5-bisphosphate phosphodiesterase gamma-1 (Homo sapiens), P19174; inhibition, % at 12.2 µM; in the data active = inhibition above about 9.5%
Tn7 DDE FP – inhibitors of Tn7 peptide binding to fibrin DD(E), primary screen, biochemical, fluorescence polarization, human fibrin, Tn7 probe; Fibrinogen beta chain (Homo sapiens), P02675; FP displacement of FITC-Tn7 peptide from fibrin DD(E); 0% = median of compound wells per plate; inhibition, % at 8.3 µM; actives 0.13% (n = 370,000);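 active = inhibition above the mean of compounds falling within the control limits plus 3 SD of them, cut at about 14% in these data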;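 note: 0% = plate median of compound wells and 100% = 10 µM Aha-Tn7 peptide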
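Measure: % inhibition scaled between sample-field median and high-control FP; Test system: human fibrin DD(E); Quantity: 2 µM final DD(E) protein; Doses: one dose, 8.3 µM nominal; Schedule: compound with protein 10 min, then 3 h after probe, room temperature; Detection: fluorescence polarization; Medium: Tris buffer with calcium and detergent, pH 7.8.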
PLC-beta3 inh – human PLC-beta3 inhibitors, primary screen, biochemical, fluorescence. 1-phosphatidylinositol 4,5-bisphosphate phosphodiesterase beta-3 (Homo sapiens), Q01970. inhibition, % at 12.2 µM. actives 0.18% (n = 370,000). Purified PLC-beta3, fluorogenic substrate;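 note: 0% = median of compound wells on plate and 100% = full blocker control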
Target sequence (Q01970 whole entry, looked up): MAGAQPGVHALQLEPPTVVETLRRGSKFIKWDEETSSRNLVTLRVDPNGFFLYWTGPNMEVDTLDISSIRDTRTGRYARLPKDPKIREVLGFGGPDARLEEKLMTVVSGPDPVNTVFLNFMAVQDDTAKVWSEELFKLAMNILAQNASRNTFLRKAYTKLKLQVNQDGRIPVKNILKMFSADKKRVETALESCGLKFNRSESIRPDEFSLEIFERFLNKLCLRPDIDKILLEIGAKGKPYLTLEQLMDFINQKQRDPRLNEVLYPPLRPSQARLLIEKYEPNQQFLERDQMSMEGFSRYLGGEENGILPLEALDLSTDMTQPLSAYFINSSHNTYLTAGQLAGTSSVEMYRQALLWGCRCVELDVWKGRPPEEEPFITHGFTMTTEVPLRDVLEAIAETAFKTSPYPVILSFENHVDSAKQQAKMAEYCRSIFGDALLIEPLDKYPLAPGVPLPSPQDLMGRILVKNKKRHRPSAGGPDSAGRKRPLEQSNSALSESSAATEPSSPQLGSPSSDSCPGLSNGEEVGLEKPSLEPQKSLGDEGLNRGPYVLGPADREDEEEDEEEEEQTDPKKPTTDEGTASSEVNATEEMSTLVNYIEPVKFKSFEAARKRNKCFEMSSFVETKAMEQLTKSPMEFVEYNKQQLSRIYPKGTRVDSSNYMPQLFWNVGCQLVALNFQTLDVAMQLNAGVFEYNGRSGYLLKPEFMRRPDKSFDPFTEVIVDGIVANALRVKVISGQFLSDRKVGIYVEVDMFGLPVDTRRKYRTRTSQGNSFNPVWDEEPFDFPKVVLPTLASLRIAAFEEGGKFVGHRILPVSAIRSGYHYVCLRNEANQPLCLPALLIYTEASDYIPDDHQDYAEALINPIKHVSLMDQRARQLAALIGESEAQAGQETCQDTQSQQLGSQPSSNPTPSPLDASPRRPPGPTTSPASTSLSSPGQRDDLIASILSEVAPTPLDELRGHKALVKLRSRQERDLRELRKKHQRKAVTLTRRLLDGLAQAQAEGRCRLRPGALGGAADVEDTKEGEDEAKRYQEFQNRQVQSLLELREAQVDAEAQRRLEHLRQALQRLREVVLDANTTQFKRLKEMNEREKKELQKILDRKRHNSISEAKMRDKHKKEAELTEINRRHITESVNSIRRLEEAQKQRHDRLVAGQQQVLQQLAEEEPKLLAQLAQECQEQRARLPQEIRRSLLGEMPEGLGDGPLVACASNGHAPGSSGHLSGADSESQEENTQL
Tn6 DDE FP – inhibitors of Tn6 peptide binding to fibrin DD(E), primary screen, biochemical, fluorescence polarization, human fibrin, Tn6 probe | Fibrinogen beta chain (Homo sapiens), P02675 | Fibrin DD(E) TRITC-Tn6 fluorescence polarization displacement | inhibition, % at 8.3 µM | actives 0.21% (n = 370,000) | AID 720509, 2013;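 active = inhibition above a per-campaign cutoff: mean of compounds within control limits plus 3 SD, cut at about 15% in these data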;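 note: 0% = median of all compound wells on the plate and 100% = blocking peptide control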
NRP1-CendR mod – modulators of CendR peptide binding to NRP-1, primary screen, biochemical, fluorescence polarization, uHTS | Neuropilin-1 (Homo sapiens), O14786 | AID 602438, 2012 | actives 0.85% (n = 360,000) | FAM-RPARPAR peptide binding to NRP-1 | inhibition, % at 25 µM;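 active = inhibition or corrected inhibition above about 18%, plus a signal ratio from 0.5 to 1.5, limit read from the data, passing the limit was not always enough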
PLCgamma1 ctr – PLC-gamma1 enzyme inhibitors, counter-screen for PLC-beta3 inhibitor project, biochemical, fluorescence. inhibition, % at 12.3 µM. purified PLC-gamma1, fluorogenic substrate. actives 3.1% (n = 3,300). shares compounds with PLC-gamma1 inh; in the data active = inhibition above about 9.5%
PLCbeta3 conf – PLC-beta3 inhibitor confirmation, biochemical, fluorescence, purified enzyme | shares compounds with PLC-gamma1 inh | fluorogenic substrate fluorescence | inhibition, % at 12.3 µM | actives 1% (n = 3,300) | AID 743261, 2014
* marks the source's active call; other numbers are inactive results; i = inactive; / = no result shown; ! = not confirmed by another sample. Most compounds without a hit are left out; they make up all but 3% or so of the library. Cut-off read from the data, not from the text of the source, unless noted: active = inhibition above about 11%; inactive = the rest.

SMILES	proKLK7 act	PLC-gamma1 inh	Tn7 DDE FP	PLC-beta3 inh	Tn6 DDE FP	NRP1-CendR mod	PLCgamma1 ctr	PLCbeta3 conf
CC(C)c1cc(=O)oc2c3c4c(cc12)CCCN4CCC3	-15	i	3	i	-1	-76	/	/
Cc1cc(C)cc(Cn2c3ccc(NC(=O)NCc4ccccc4)cc3c(=O)n2C)c1	-2	-420	-6	-487	3	-6	/	/
C#CCNC(=O)C[C@@H]1C(=O)N(CC=C)/C2=C/CCCCC[C@]21C(=O)OCC	0	2	-3	3	1	/	/	/
Cn1c(-c2cc3ccccc3oc2=O)nc2ccccc21	-2	-276	-4	-406	4	-1	/	/
O=C(N1CCOCC1)N1CCN(Cc2ccccc2)CC1	0	10*	2	4	4	-3	6	-12
Cc1ccc(CCNC(=O)CS(=O)Cc2nc(-c3ccccc3Cl)oc2C)cc1 (configuration not stated)	0	9.7*	-4	-3	1	6	-6	-4
COc1ccc(CC(=O)N[C@@H]2c3ccccc3CC[C@H]2OCc2ccccc2)cc1	0	3	0	1	-5	-6	/	/
C#CCOCCOCCOCCNc1nc(N2CCN(C(=O)[C@H](CCCCN)n3cc([C@@H](N)C(C)CC)nn3)CC2)nc(N2CCN(C(=O)[C@H](CCCCN)n3cc([C@@H](N)C(C)CC)nn3)CC2)n1 (some centres not stated)	/	10*	-1	7	-5	/	0	6
Cc1cccc(-n2ncc3c(N)ncnc32)c1	0	10*	-4	12*	-2	3	-3	0
O=C(NCCc1ccccc1)C1CCCN1S(=O)(=O)c1ccc(F)cc1 (configuration not stated)	0	8	-6	12*	1	6	7	-1
CCc1ccccc1N(CC(=O)N1CCCC1)S(C)(=O)=O	0	-1	-8	-7	-1	3	/	/
O=C(Nc1cc(Cl)ccc1O)C1CC(c2c(F)cccc2Cl)=NO1 (configuration not stated)	-1	10*	1	-4	-4	-1	-7	-3
O=C(C1CCN(S(=O)(=O)c2cccs2)CC1)N1CCCCC1	0	0	4	-5	-2	1	/	/
O=C1C(=O)N(CCO)C(c2ccc(Br)cc2)/C1=C(\O)c1ccccc1 (configuration not stated)	0	12*	2	4	6	-6	-5	1
Cc1noc(C)c1NC(=O)Nc1cccc2c1O[C@@H](CN(C)C)[C@@H](C)CN([C@H](C)CO)C2=O	0	3	-7	2	3	10	/	/
O=S(=O)(Nc1nc2ccccc2s1)c1ccc(Cl)s1	-1	-3	4	-5	-5	-16	/	/
Cc1ccc(CN2CCN(/N=C/c3ccc(C(F)(F)F)cc3)CC2)cc1	1	10*	5	10	-2	-8	-4	-1
Cc1nn(-c2ccccc2)c(OC(=O)c2cccs2)c1S(=O)(=O)c1ccccc1	0	14*	-5	6	7	-4	-1	1
CCCC1CCC2(CC1)CCC2OC(=S)Nc1ccc(I)cc1 (configuration not stated)	/	1	-2	0	-2	/	/	/
CC(C)(C)C(=O)OC12CCCN(C1)/C(=C/c1ccc(Cl)cc1)C2 (configuration not stated)	1	-1	-6	1	1	/	/	/
Cn1c(SCc2ccc3c(c2)OCO3)nnc1-c1ccccc1	1	-4	7	0	5	3	/	/
CC(CCC(=O)NN)C1CCC2C3CCC4CC(O)CCC4(C)C3CCC12C (configuration not stated)	0	0	-2	1	-5	6	/	/
CCOc1nc(Nc2ccc([N+](=O)[O-])cc2)nc(NC(C)(C)C)n1	-1	9.8*	-7	2	-8	6	-3	1
CCOC(=O)/C(C#N)=C1/C=CN(c2ccccc2)C=N1	0	11*	-7	6	4	1	7	7
Cc1nc(C(F)(F)F)ccc1C(=O)N1CCC1(C)C(=O)NS(=O)(=O)c1ccc2c(c1)CCO2 (configuration not stated)	1	10*	1	2	-5	-2	4	2
SMILES	proKLK7 act	PLC-gamma1 inh	Tn7 DDE FP	PLC-beta3 inh	Tn6 DDE FP	NRP1-CendR mod	PLCgamma1 ctr	PLCbeta3 conf
CCC(C(=O)OCC(=O)Nc1cc(Cl)cc(Cl)c1)c1ccccc1 (configuration not stated)	0	8	-14	11*	-8	8	0	1
COc1ccc(-c2nc(-c3ccccc3)c(-c3cc([N+](=O)[O-])ccc3C)[nH]2)cc1O	0	0	2	3	2	-1	/	/
CCN(CC)S(=O)(=O)c1ccc(C(C)NCC(=O)Nc2ccccc2C(=O)NC2CC2)cc1 (configuration not stated)	1	10*	-6	-5	1	1	0	-1
COCCn1nnnc1SCC(=O)c1ccc(F)cc1	0	-3	0	-3	4	-3	/	/
C=CCN1[C@H](CO)[C@H](c2ccc(Br)cc2)[C@@H]1C#N	0	4	-3	0	-3	/	/	/
CN(C)/C=N/c1nc2nccc(-c3ccccn3)n2n1	12	-231	-3	-282	7	9	/	/
O=C(CSCc1ccccc1)N=Nc1c(O)[nH]c2ccccc12	0	-3	7	-2	5	-4	/	/
COC(=O)[C@]12C[C@H](CC(=O)N3CCN(C(=O)c4ccco4)CC3)C(=O)N(Cc3ccccc3)C1=C[C@H](COCc1ccccc1)O[C@@H]2C	1	1	1	-1	-4	/	/	/
CCCC(=O)OC12CCCN(C1)/C(=C/c1cccc(Cl)c1)C2 (configuration not stated)	0	0	0	1	-12	/	/	/
CN1C2CC(OC(=O)C(CO)c3ccccc3)CC1C1OC12 (configuration not stated)	0	10*!	8	-2	-7	2	-2	-1
Cc1cccc(NC(=O)C2CCN(S(=O)(=O)c3ccc4ccccc4c3)CC2)n1	0	-1	13	-6	-9	10	/	/
COc1cccc(N2CCN(S(=O)(=O)c3ccc4c(c3)oc(=O)n4C)CC2)c1	1	11*	-4	1	5	17	-3	-5
COc1ccc(-c2nnc3ccc(SCC(=O)N4CCCC4)nn23)cc1	0	-10	-1	-14	-4	-5	/	/

Screens as filed in PubChem BioAssay.
